Screens (PubChem BioAssay)
PfM18AAP inh-1 = PfM18AAP enzyme inhibition | recombinant PfM18AAP, H-Glu-NHMec fluorogenic cleavage | inhibition, % at 7.35 µM | hit rate 1.2% among 290,000;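 active = inhibition above the campaign mean inhibition over all tested compounds plus 3 SD, cut at about 28% in these data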
Rtt109 Vps75 = C. albicans Rtt109 histone acetyltransferase inhibition. hit rate 0.16% among 330,000. purified Rtt109/Vps75, ThioGlo CoA-SH fluorescence, 4 h. Q5AAJ8. inhibition, % at 34.9 µM. AID 540336;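 active = inhibition of at least 50% in every replicate; inconclusive = best replicate reaches 50% inhibition but some replicates fall short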
FAS-TE inh = blocks the thioesterase domain of human fatty acid synthase | P49327 | recombinant FAS-TE, OMFH fluorogenic substrate, fluorescence endpoint | inhibition, % at 15 µM | hit rate 0.67% among 360,000 | AID 602261;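 active = compounds whose normalised, plate-corrected inhibition of enzyme fluorescence in the single-dose primary screen is 50% or more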
UCH37 inh = blocks the human deubiquitinase UCH37; purified proteasome/UCH37, Ub-AMC cleavage fluorescence; inhibition, % (no concentration beside the values); Q9Y5K5; AID 588478; hit rate 0.33% among 330,000;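 active = mean inhibition over replicate wells above about 20%, limit read from the data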
Target sequence (Q9Y5K5 whole entry, looked up): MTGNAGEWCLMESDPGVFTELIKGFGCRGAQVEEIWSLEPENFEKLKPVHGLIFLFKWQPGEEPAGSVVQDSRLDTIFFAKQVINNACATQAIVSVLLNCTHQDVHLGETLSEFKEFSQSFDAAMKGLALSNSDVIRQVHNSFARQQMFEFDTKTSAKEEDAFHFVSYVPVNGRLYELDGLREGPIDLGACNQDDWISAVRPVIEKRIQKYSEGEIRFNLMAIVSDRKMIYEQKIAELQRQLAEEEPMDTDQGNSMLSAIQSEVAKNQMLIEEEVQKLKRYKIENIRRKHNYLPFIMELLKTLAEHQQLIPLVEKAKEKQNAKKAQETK
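Schedule: 30 min plus 25 min, room temperature / Material: human UCH37 within purified proteasomes / Technique: AMC fluorescence intensity at 355/460 nm / Buffer or medium: pH 7.4 Tris-HCl (50 mM) with ovalbumin, ATP-MgCl2, DTT / Controls: wells without proteasome as full block, compound-free enzyme plus substrate as uninhibited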
HDAC3 inhib = blocks human histone deacetylase 3; recombinant HDAC3, fluorogenic peptide/trypsin coupled, fluorescence; inhibition, % at 8.3 µM; O15379; hit rate 0.15% among 320,000; in the data active = inhibition above about 26%, passing the limit was not always enough; inconclusive = no clear call, values can overlap the other calls
ALR H2O2 inh = human ALR oxidase inhibition via reduced H2O2; P55789; hit rate 3.8% among 290,000; purified ALR, DTT oxidation, H2O2 HRP-luminol luminescence; inhibition, % (concentration not given with the values);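 active = mean replicate inhibition above about 79%, with every replicate also reaching it, limit read from the data; inconclusive = only one of the two criteria met; inactive = mean below limit and not every replicate reaching it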
PfM18AAP inh-2 = PfM18AAP inhibition, confirmation; inhibition, % at 7.35 µM; recombinant PfM18AAP, H-Glu-NHMec fluorogenic cleavage; shares compounds with PfM18AAP inh-1; hit rate 28% among 2,400;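 active = mean inhibition over replicate wells above the hit cutoff set for the earlier primary screen, cut at about 29% in these data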
CTSL1 counter = counter-screen for PFM18AAP inhibitors: confirmation of human cathepsin L inhibitors. purified cathepsin L1, Z-Leu-Arg-MCA fluorescence. inhibition, % at 5.96 µM. shares compounds with PfM18AAP inh-1. AID 2178. 2,400 tested, under 10 active;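 active = average inhibition across replicates above the hit cutoff set in the earlier primary screen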
Target sequence (P07711 whole entry, looked up): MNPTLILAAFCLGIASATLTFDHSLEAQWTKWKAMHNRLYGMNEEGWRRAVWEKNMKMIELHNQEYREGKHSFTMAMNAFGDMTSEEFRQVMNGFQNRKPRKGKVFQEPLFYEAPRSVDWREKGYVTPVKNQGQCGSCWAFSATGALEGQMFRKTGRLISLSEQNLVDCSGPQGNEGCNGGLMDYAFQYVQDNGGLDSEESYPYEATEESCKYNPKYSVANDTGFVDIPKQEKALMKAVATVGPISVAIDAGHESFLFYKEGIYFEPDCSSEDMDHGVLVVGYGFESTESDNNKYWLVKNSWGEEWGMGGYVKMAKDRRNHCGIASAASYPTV
Numbers stand for hits. Compounds with a hit are over-represented: about 4.6% of the library has one in this group of screens.

For CCOC(=O)c1c(CSC(=N)N)n(-c2ccc(Br)cc2)c2cc(Br)c(OC(C)=O)cc12 the results were PfM18AAP inh-1 inactive, Rtt109 Vps75 inactive, FAS-TE inh inactive and UCH37 inh inactive.
COc1cc(/C=C2/C(=O)N(c3ccc(C(=O)O)cc3)N=C2C)cc(OC)c1O was read as PfM18AAP inh-1 49.9, Rtt109 Vps75 inactive, FAS-TE inh inactive, UCH37 inh inactive, HDAC3 inhib inactive, ALR H2O2 inh 92.9, PfM18AAP inh-2 28.6 and CTSL1 counter inactive.
Screening Cc1ccccc1C=NNC(=O)CSc1nc2ccccc2o1 returned UCH37 inh inactive.
COc1ccc(N2C(=O)CC(S/C(N)=N/N=C(C)c3cccs3)C2=O)cc1 (stereo unspecified) was read as UCH37 inh inactive.
Screening O=C(O)CN1C(=O)/C(=C\c2cn(-c3ccccc3)nc2-c2ccccc2)SC1=S returned PfM18AAP inh-1 inactive, Rtt109 Vps75 inactive, FAS-TE inh inactive, HDAC3 inhib inactive and ALR H2O2 inh inactive.
`CC(=NNC(=O)c1nnn(-c2nonc2N)c1-c1ccc2c(c1)OCO2)c1ccccc1` gave UCH37 inh inactive.
`COc1ccccc1NC(=O)NNC(=O)c1ccc2ccccc2c1O` gave PfM18AAP inh-1 33, Rtt109 Vps75 inactive, FAS-TE inh inactive, UCH37 inh inactive, HDAC3 inhib inactive, ALR H2O2 inh inactive, PfM18AAP inh-2 inactive and CTSL1 counter inactive.
For O=C(NNC(=O)c1cccc([N+](=O)[O-])c1)c1ccncc1 the results were PfM18AAP inh-1 inactive, Rtt109 Vps75 inactive, FAS-TE inh inactive, UCH37 inh inactive, HDAC3 inhib inactive and ALR H2O2 inh inactive.
For Cc1ccc(C(=O)Nn2cnnc2)cc1S(=O)(=O)N1CCOCC1 the results were PfM18AAP inh-1 51, Rtt109 Vps75 inactive, FAS-TE inh inactive, UCH37 inh inactive, HDAC3 inhib inactive, ALR H2O2 inh inactive, PfM18AAP inh-2 44 and CTSL1 counter inactive.
CC(=O)Nc1cccc(Oc2cc(C#N)c(C#N)cc2N2CCCCCC2)c1 was read as PfM18AAP inh-1 inactive, Rtt109 Vps75 inactive, FAS-TE inh inactive, UCH37 inh inactive, HDAC3 inhib inactive and ALR H2O2 inh inactive.
`Oc1cc2ccccc2cc1-c1n[nH]c(=S)n1Cc1ccco1` gave PfM18AAP inh-1 inactive, Rtt109 Vps75 inactive, FAS-TE inh inactive, UCH37 inh inactive and HDAC3 inhib inactive.
For O=C(Nc1nc2cc3c(cc2s1)OCCO3)c1cccs1 the results were PfM18AAP inh-1 inactive, Rtt109 Vps75 inactive, FAS-TE inh inactive, UCH37 inh inactive, HDAC3 inhib inactive and ALR H2O2 inh inactive.
N#Cc1c(-c2ccc(F)cc2)cc(-c2ccccc2)nc1SCC(=O)NCC(=O)O was read as PfM18AAP inh-1 50.6, Rtt109 Vps75 inactive, FAS-TE inh inactive, UCH37 inh inactive, HDAC3 inhib inactive, ALR H2O2 inh inactive, PfM18AAP inh-2 inactive and CTSL1 counter inactive.
`NNc1nnc2c3cc(F)ccc3n(CCc3ccccc3)c2n1` gave PfM18AAP inh-1 44, Rtt109 Vps75 inactive, FAS-TE inh inactive, UCH37 inh inactive, HDAC3 inhib inactive, ALR H2O2 inh inactive, PfM18AAP inh-2 inactive and CTSL1 counter inactive.
O=C(Cn1cncn1)c1ccc(Cl)cc1 was read as PfM18AAP inh-1 59.0, Rtt109 Vps75 inactive, FAS-TE inh inactive, UCH37 inh inactive, HDAC3 inhib inactive, ALR H2O2 inh inactive, PfM18AAP inh-2 35.9 and CTSL1 counter inactive.
CCCc1cc(=O)[nH]c(=S)[nH]1 was read as PfM18AAP inh-1 44, Rtt109 Vps75 inactive, FAS-TE inh inactive, UCH37 inh inactive, HDAC3 inhib inactive, ALR H2O2 inh inactive, PfM18AAP inh-2 inactive and CTSL1 counter inactive.
For O=C(NNC(=O)c1cccs1)Nc1cccc(Cl)c1 the results were PfM18AAP inh-1 60, Rtt109 Vps75 inactive, FAS-TE inh inactive, HDAC3 inhib inactive, ALR H2O2 inh inactive, PfM18AAP inh-2 inactive and CTSL1 counter inactive.
`CNC(=S)NNc1nc(C)cc(C)n1` gave PfM18AAP inh-1 68.1, Rtt109 Vps75 inactive, FAS-TE inh inactive, UCH37 inh inactive, HDAC3 inhib inactive, PfM18AAP inh-2 48.1 and CTSL1 counter inactive.
For COc1ccccc1CCC(=O)Nc1ccc(S(=O)(=O)Nc2cc(C)nc(C)n2)cc1 the results were Rtt109 Vps75 inactive, FAS-TE inh inactive, UCH37 inh inactive, HDAC3 inhib inactive and ALR H2O2 inh inactive.
COC(=O)c1ccc(C(=O)OC)c(=O)[nH]1 was read as PfM18AAP inh-1 inactive, Rtt109 Vps75 inactive, FAS-TE inh inactive, UCH37 inh inactive, HDAC3 inhib inactive, ALR H2O2 inh inactive, PfM18AAP inh-2 inactive and CTSL1 counter inactive.
Screening Cc1n[nH]c(=S)n(N=Cc2ccccn2)c1=O returned UCH37 inh inactive.
Screening Cc1ccc(C(=O)n2cnnc2N)cc1 returned PfM18AAP inh-1 41, Rtt109 Vps75 inactive, FAS-TE inh inactive, UCH37 inh inactive, HDAC3 inhib 44, ALR H2O2 inh inactive, PfM18AAP inh-2 47 and CTSL1 counter inactive.
For CCOC(=O)CSC1=Nc2ccccc2C2=NC(CC(=O)NCc3cccs3)C(=O)N12 (stereo unspecified) the results were PfM18AAP inh-1 inactive, Rtt109 Vps75 inactive, FAS-TE inh inactive, UCH37 inh inactive, HDAC3 inhib inactive and ALR H2O2 inh inactive.
`COc1ccccc1N=c1sc2ccccc2n1C` gave PfM18AAP inh-1 inactive, Rtt109 Vps75 inactive, FAS-TE inh inactive, UCH37 inh inactive, HDAC3 inhib inactive and ALR H2O2 inh inactive.
O=C(/C=C(\c1ccc(Cl)cc1)n1cncn1)c1ccc(Cl)cc1 was read as PfM18AAP inh-1 72.9, Rtt109 Vps75 inactive, FAS-TE inh inactive, UCH37 inh inactive, HDAC3 inhib inactive, ALR H2O2 inh inactive, PfM18AAP inh-2 inactive and CTSL1 counter inactive.
`CC(=NNC(=S)NC1CCCCC1)c1ccc(C)o1` gave UCH37 inh inactive.
`O=[N+]([O-])c1ccc(N/N=C/c2cccc(O)c2O)c(S(=O)(=O)N2CCOCC2)c1` gave PfM18AAP inh-1 42, Rtt109 Vps75 inactive, FAS-TE inh inactive, HDAC3 inhib inactive, ALR H2O2 inh inactive, PfM18AAP inh-2 38 and CTSL1 counter inactive.
`CC12CCC(C(=O)Nc3cc(Cl)ccc3Cl)(CC1=NO)C2(C)C` (stereo unspecified) gave UCH37 inh inactive.
CN(C)c1ccc(NC(N)=S)cc1 was read as PfM18AAP inh-1 49, Rtt109 Vps75 inactive, FAS-TE inh inactive, UCH37 inh inactive, HDAC3 inhib inactive, ALR H2O2 inh 99, PfM18AAP inh-2 inactive and CTSL1 counter inactive.
